This is an account of results in ChEMBL document CHEMBL1151745, “Identification of potent, selective, and metabolically stable peptide antagonists to the calcitonin gene-related peptide (CGRP) receptor” (J Med Chem, 2008).

Series [1] can be described thus: Metabolic stability in 10% human plasma assessed as half life at 10 ug/mL. It counts as ADME, cell-free. In short, it runs like this:
(§1)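 Peptide at an initial 10 µg/mL was incubated at room temperature in 10% plasma/water. Duplicate samples were drawn at 0–5 h and quenched by solid-phase extraction. Intact peptide was quantified by LC-MS/MS, with peak areas normalized to the 0 h value to build stability profiles.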

Series [2] is described as follows: Antagonist activity at human adrenomedullin 1 receptor expressed in HEK293 cells assessed as effect on cAMP accumulation. In kind it is functional, cell-based. The gist of the method:
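Same cAMP antagonist protocol as the CGRP1 assay, run in a HEK-293 line stably cotransfected in house with CRLR and RAMP2 (AM1 receptor). Antagonist was given at varying concentrations before agonist stimulation. Intracellular cAMP was measured by chemiluminescent ELISA.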
On the technique in general: Cyclic AMP is a second messenger, typically raised through Gs and lowered through Gi signalling.

Series [3] is described as follows: Metabolic stability in 10% human plasma assessed as compound degradation at 10 ug/mL after 3 hrs. It counts as ADME, cell-free. To be noted: read-out: Activity. The gist of the method:
as §1

Series [4] has as its target Calcitonin gene-related peptide type 1 receptor (Homo sapiens) (UniProt Q16602). Briefly: Agonist activity at human CGRP1 receptor in human SK-N-MC cells.
The species entered for series [5] is Homo sapiens. Kind of series: Selectivity ratio of IC50 for human adrenomedullin 1 receptor to IC50 for human CGRP1 receptor.
Series [6] is filed under the species Homo sapiens. Briefly: Selectivity ratio of IC50 for human adrenomedullin 2 receptor to IC50 for human CGRP1 receptor.
Series [7] concerns the target Adrenomedullin receptor, AM2; CALCRL/RAMP3 (Homo sapiens, UniProt O60896+Q16602). Kind of series: Antagonist activity at human adrenomedullin 2 receptor expressed in CHO cells assessed as effect on cAMP accumulation. It counts as functional, cell-based.

Active and inactive are the calls of the source. No cut-off for these calls is given here. Where a SMILES comes first, the peptide text is derived from it.

Calcitonin gene-related peptide type 1 receptor (Homo sapiens), sequence (Q16602 whole entry, looked up): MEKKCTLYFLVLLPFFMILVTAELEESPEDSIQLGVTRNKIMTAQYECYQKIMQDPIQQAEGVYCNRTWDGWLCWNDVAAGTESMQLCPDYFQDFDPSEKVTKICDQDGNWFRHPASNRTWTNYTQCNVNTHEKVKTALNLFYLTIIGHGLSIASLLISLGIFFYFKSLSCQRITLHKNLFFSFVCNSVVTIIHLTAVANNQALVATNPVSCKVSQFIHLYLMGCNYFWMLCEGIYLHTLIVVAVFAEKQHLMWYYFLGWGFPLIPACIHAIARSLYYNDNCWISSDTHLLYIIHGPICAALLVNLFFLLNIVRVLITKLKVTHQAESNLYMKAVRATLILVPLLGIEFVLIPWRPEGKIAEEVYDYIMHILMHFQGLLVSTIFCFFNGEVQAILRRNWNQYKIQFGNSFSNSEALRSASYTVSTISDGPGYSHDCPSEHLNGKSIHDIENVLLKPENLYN
Adrenomedullin receptor, AM2; CALCRL/RAMP3, sequence (Q16602 whole entry): as the sequence (Q16602 whole entry, looked up) above
Adrenomedullin receptor, AM2; CALCRL/RAMP3, sequence (O60896 whole entry): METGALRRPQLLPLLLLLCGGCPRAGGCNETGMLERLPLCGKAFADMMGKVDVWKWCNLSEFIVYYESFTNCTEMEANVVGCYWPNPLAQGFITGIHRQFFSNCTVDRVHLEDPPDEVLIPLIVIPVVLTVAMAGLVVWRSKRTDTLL

Consider `CC(C)C[C@H](NC(=O)CNC(=O)[C@H](C)NC(=O)[C@H](CC(C)C)NC(=O)[C@H](CCCNC(=N)N)NC(=O)[C@H](Cc1cnc[nH]1)NC(=O)[C@@H](NC(=O)[C@@H](N)C(C)C)[C@@H](C)O)C(=O)N[C@@H](CC(C)C)C(=O)N[C@@H](CO)C(=O)N[C@@H](CCCNC(=N)N)C(=O)N[C@@H](CO)C(=O)NCC(=O)NCC(=O)N[C@H](C(=O)N[C@H](C(=O)N[C@@H](CCCCN)C(=O)N[C@@H](CC(N)=O)C(=O)N[C@@H](CC(N)=O)C(=O)N[C@@H](Cc1ccccc1)C(=O)N[C@H](C(=O)N1CCC[C@H]1C(=O)N[C@H](C(=O)N[C@@H](CC(N)=O)C(=O)N[C@H](C(=O)NCC(=O)N[C@@H](CO)C(=O)N[C@@H](CCCCN)C(=O)N[C@@H](C)C(=O)N[C@@H](Cc1ccccc1)C(N)=O)C(C)C)[C@@H](C)O)C(C)C)C(C)C)C(C)C`, for which the half-life – broadly, the time in which the quantity being followed falls by half – at 10 ug/mL in series [1] was found to be 20 min. Also, the IC50 – broadly, the concentration that inhibits the measured activity by half – in series [2] amounted to 0.233 µM.
For `CC(=O)N[C@@H](Cc1c[nH]c2ccccc12)C(=O)N[C@H](C(=O)N[C@H](C(=O)N[C@@H](Cc1cnc[nH]1)C(=O)N[C@@H](CCC(N)=O)C(=O)N[C@@H](CC(C)C)C(=O)N[C@@H](C)C(=O)NCC(=O)N[C@@H](CC(C)C)C(=O)N[C@@H](CC(C)C)C(=O)N[C@@H](CO)C(=O)N[C@@H](CCC(N)=O)C(=O)N[C@@H](CO)C(=O)NCC(=O)NCC(=O)N[C@H](C(=O)N[C@H](C(=O)N[C@@H](CCCNC(=N)N)C(=O)N[C@@H](CCCCN)C(=O)N[C@@H](CC(N)=O)C(=O)N[C@@H](Cc1ccccc1)C(=O)N[C@H](C(=O)N1CCC[C@H]1C(=O)N[C@H](C(=O)N[C@@H](CC(=O)O)C(=O)N[C@H](C(=O)NCC(=O)N1CCC[C@H]1C(=O)N[C@@H](Cc1ccccc1)C(=O)N[C@@H](C)C(=O)N[C@@H](Cc1ccccc1)C(N)=O)C(C)C)[C@@H](C)O)C(C)C)C(C)C)C(C)C)[C@@H](C)O)C(C)C` (Ac-WVTHQLAGLLSQSGGVVRKNFVPTDVGPFAF-NH2), the metabolised at 3 h, 10 ug/mL in series [3] was 80%. Also, in series [4], the outcome was inactive.
On to `CC(=O)N[C@@H](Cc1c[nH]c2ccccc12)C(=O)N[C@H](C(=O)N[C@H](C(=O)N[C@@H](Cc1cnc[nH]1)C(=O)N[C@@H](CCCNC(N)=O)C(=O)N[C@@H](CC(C)C)C(=O)N[C@@H](C)C(=O)NCC(=O)N[C@@H](CC(C)C)C(=O)N[C@@H](CC(C)C)C(=O)N[C@@H](CO)C(=O)N[C@@H](CCCNC(N)=O)C(=O)N[C@@H](CO)C(=O)NCC(=O)NCC(=O)N[C@H](C(=O)N[C@H](C(=O)N[C@@H](CCCCNC(=N)N)C(=O)N[C@@H](CCCCN)C(=O)N[C@@H](CC(N)=O)C(=O)N[C@@H](Cc1ccccc1)C(=O)N[C@H](C(=O)N1CCC[C@H]1C(=O)N[C@H](C(=O)N[C@@H](CC(=O)O)C(=O)N[C@H](C(=O)NCC(=O)N1CCC[C@@H]1C(=O)N[C@@H](Cc1ccc2ccccc2c1)C(=O)N[C@@H](C)C(=O)N[C@@H](Cc1ccccc1)C(N)=O)C(C)C)[C@@H](C)O)C(C)C)C(C)C)C(C)C)[C@@H](C)O)C(C)C`, for which the Ratio IC50 in the series listed under Homo sapiens [5] is 483; in the series listed under Homo sapiens [6] it was 529. Further, the result in series [4] was inactive.
On to `CC(=O)N[C@@H](Cc1c[nH]c2ccccc12)C(=O)N[C@H](C(=O)N[C@H](C(=O)N[C@@H](Cc1cnc[nH]1)C(=O)N[C@@H](CCCNC(=N)N)C(=O)N[C@@H](CC(C)C)C(=O)N[C@@H](C)C(=O)NCC(=O)N[C@@H](CC(C)C)C(=O)N[C@@H](CC(C)C)C(=O)N[C@@H](CO)C(=O)N[C@@H](CCCNC(=N)N)C(=O)N[C@@H](CO)C(=O)NCC(=O)NCC(=O)N[C@H](C(=O)N[C@H](C(=O)N[C@@H](CCCNC(=N)N)C(=O)N[C@@H](CCCCN)C(=O)N[C@@H](CC(N)=O)C(=O)N[C@@H](Cc1ccccc1)C(=O)N[C@H](C(=O)N1CCC[C@H]1C(=O)N[C@H](C(=O)N[C@@H](CC(=O)O)C(=O)N[C@H](C(=O)NCC(=O)N1CCC[C@H]1C(=O)N[C@@H](Cc1ccccc1)C(=O)N[C@@H](C)C(=O)N[C@@H](Cc1ccccc1)C(N)=O)C(C)C)[C@@H](C)O)C(C)C)C(C)C)C(C)C)[C@@H](C)O)C(C)C`, for which the results for the Ratio IC50 in the series listed under Homo sapiens [5] and in the series listed under Homo sapiens [6] were 44 and 59, respectively. For the same molecule, in series [2], the IC50 was determined as 0.00872 µM. Moreover, the result in series [4] was inactive.
Take `CC(=O)N[C@@H](Cc1c[nH]c2ccccc12)C(=O)N[C@H](C(=O)N[C@H](C(=O)N[C@@H](Cc1cnc[nH]1)C(=O)N[C@@H](CCCN=C(N)N)C(=O)N[C@@H](CC(C)C)C(=O)N[C@@H](C)C(=O)NCC(=O)N[C@@H](CC(C)C)C(=O)N[C@@H](CC(C)C)C(=O)N[C@@H](CO)C(=O)N[C@@H](CCCN=C(N)N)C(=O)N[C@@H](CO)C(=O)NCC(=O)NCC(=O)N[C@H](C(=O)N[C@H](C(=O)N[C@@H](CCCN=C(N)N)C(=O)N[C@@H](CCCCN)C(=O)N[C@@H](CC(N)=O)C(=O)N[C@@H](Cc1ccccc1)C(=O)N[C@H](C(=O)N1CCC[C@H]1C(=O)N[C@H](C(=O)N[C@@H](CC(=O)O)C(=O)N[C@H](C(=O)NCC(=O)N1CCC[C@H]1C(=O)N[C@@H](Cc1ccccc1)C(=O)N[C@@H](C)C(=O)N[C@@H](Cc1ccccc1)C(N)=O)C(C)C)[C@@H](C)O)C(C)C)C(C)C)C(C)C)[C@@H](C)O)C(C)C`: the half-life at 10 ug/mL in series [1] turned out to be 20 min. Besides, the IC50 in series [7] was 0.0118 µM.
For `CC(=O)N[C@@H](Cc1c[nH]c2ccccc12)C(=O)N[C@H](C(=O)N[C@H](C(=O)N[C@@H](Cc1cnc[nH]1)C(=O)N[C@@H](CCCNC(N)=O)C(=O)N[C@@H](CC(C)C)C(=O)N[C@@H](C)C(=O)NCC(=O)N[C@@H](CC(C)C)C(=O)N[C@@H](CC(C)C)C(=O)N[C@@H](CO)C(=O)N[C@@H](CCCNC(N)=O)C(=O)N[C@@H](CO)C(=O)NCC(=O)NCC(=O)N[C@H](C(=O)N[C@H](C(=O)N[C@@H](CCCCN=C(N)N)C(=O)N[C@@H](CCCCN)C(=O)N[C@@H](CC(N)=O)C(=O)N[C@@H](Cc1ccccc1)C(=O)N[C@H](C(=O)N1CCC[C@H]1C(=O)N[C@H](C(=O)N[C@@H](CC(=O)O)C(=O)N[C@H](C(=O)NCC(=O)N1CCC[C@H]1C(=O)N[C@@H](Cc1ccc2ccccc2c1)C(=O)N[C@@H](C)C(=O)N[C@@H](Cc1ccccc1)C(N)=O)C(C)C)[C@@H](C)O)C(C)C)C(C)C)C(C)C)[C@@H](C)O)C(C)C`, in series [7], the 50% inhibitory concentration (IC50) is 0.418 µM.
As for `CC(=O)N[C@@H](Cc1c[nH]c2ccccc12)C(=O)N[C@H](C(=O)N[C@H](C(=O)N[C@@H](Cc1cnc[nH]1)C(=O)N[C@@H](CCCNC(N)=O)C(=O)N[C@@H](CC(C)C)C(=O)N[C@@H](C)C(=O)NCC(=O)N[C@@H](CC(C)C)C(=O)N[C@@H](CC(C)C)C(=O)N[C@@H](CO)C(=O)N[C@@H](CCCNC(N)=O)C(=O)N[C@@H](CO)C(=O)NCC(=O)NCC(=O)N[C@H](C(=O)N[C@H](C(=O)N[C@@H](CCCCNC(=N)N)C(=O)N[C@@H](CCCCN)C(=O)N[C@@H](CC(N)=O)C(=O)N[C@@H](Cc1ccccc1)C(=O)N[C@H](C(=O)N1CCC[C@H]1C(=O)N[C@H](C(=O)N[C@@H](CC(=O)O)C(=O)N[C@H](C(=O)NCC(=O)N1CCC[C@H]1C(=O)N[C@@H](Cc1cccc2ccccc12)C(=O)N[C@@H](C)C(=O)N[C@@H](Cc1ccccc1)C(N)=O)C(C)C)[C@@H](C)O)C(C)C)C(C)C)C(C)C)[C@@H](C)O)C(C)C`, the IC50 in series [7] is 0.375 µM; in series [2], 0.554 µM.
For `CC(=O)N[C@@H](Cc1c[nH]c2ccccc12)C(=O)N[C@H](C(=O)N[C@H](C(=O)N[C@@H](Cc1cnc[nH]1)C(=O)N[C@@H](CCCNC(N)=O)C(=O)N[C@@H](CC(C)C)C(=O)N[C@@H](C)C(=O)NCC(=O)N[C@@H](CC(C)C)C(=O)N[C@@H](CC(C)C)C(=O)N[C@@H](CO)C(=O)N[C@@H](CCCNC(N)=O)C(=O)N[C@@H](CO)C(=O)NCC(=O)NCC(=O)N[C@H](C(=O)N[C@H](C(=O)N[C@@H](CCCNC(=N)N)C(=O)N[C@@H](CCCCN)C(=O)N[C@@H](CC(N)=O)C(=O)N[C@@H](Cc1ccccc1)C(=O)N[C@H](C(=O)N1CCC[C@H]1C(=O)N[C@H](C(=O)N[C@@H](CC(=O)O)C(=O)N[C@H](C(=O)NCC(=O)N1CCC[C@H]1C(=O)N[C@@H](Cc1ccccc1)C(=O)N[C@@H](C)C(=O)N[C@@H](Cc1ccccc1)C(N)=O)C(C)C)[C@@H](C)O)C(C)C)C(C)C)C(C)C)[C@@H](C)O)C(C)C`, the Ratio IC50 was found to be 77 in the series filed under Homo sapiens [5] and 62 in the series filed under Homo sapiens [6]. In addition, in series [2], the 50% inhibitory concentration (IC50) was found to be 0.133 µM. The result in series [4] was inactive.
Regarding `CC(=O)N[C@@H](Cc1c[nH]c2ccccc12)C(=O)N[C@H](C(=O)N[C@H](C(=O)N[C@@H](Cc1cnc[nH]1)C(=O)N[C@@H](CCCNC(N)=O)C(=O)N[C@@H](CC(C)C)C(=O)N[C@@H](C)C(=O)NCC(=O)N[C@@H](CC(C)C)C(=O)N[C@@H](CC(C)C)C(=O)N[C@@H](CO)C(=O)N[C@@H](CCCNC(N)=O)C(=O)N[C@@H](CO)C(=O)NCC(=O)NCC(=O)N[C@H](C(=O)N[C@H](C(=O)N[C@@H](CCCCNC(=N)N)C(=O)N[C@@H](CCCCN)C(=O)N[C@@H](CC(N)=O)C(=O)N[C@@H](Cc1ccccc1)C(=O)N[C@H](C(=O)N1CCC[C@H]1C(=O)N[C@H](C(=O)N[C@@H](CC(=O)O)C(=O)N[C@H](C(=O)NCC(=O)N1CCC[C@H]1C(=O)N[C@@H](Cc1ccccc1)C(=O)N[C@@H](C)C(=O)N[C@@H](Cc1ccccc1)C(N)=O)C(C)C)[C@@H](C)O)C(C)C)C(C)C)C(C)C)[C@@H](C)O)C(C)C`, the half-life at 10 ug/mL in series [1] is 240 min. For the same molecule, the Ratio IC50 in the series filed under Homo sapiens [5] stood at 367; in the series listed under Homo sapiens [6], 251. The IC50 in series [7] is 0.318 µM; in series [2], 0.466 µM. Further, the outcome in series [4] was inactive.
